Laboratory results published in ChEMBL document CHEMBL1154689, “Coordination chemistry based approach to lipophilic inhibitors of 1-deoxy-D-xylulose-5-phosphate reductoisomerase” (J Med Chem, 2009).
Converted amounts (≈) assume the structure as drawn.

Legend:
Escherichia coli [1] = assay: Inhibition of Escherichia coli M15 DXR at 100 uM
Micrococcus luteus = assay: Antibacterial activity against Micrococcus luteus WT after 24 hrs by NCCLS method; format: functional
Method in brief: (§1)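 MIC taken as the lowest agent concentration preventing visible bacterial growth after 24 h incubation at 37 °C.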

Pseudomonas aeruginosa = assay: Antibacterial activity against Pseudomonas aeruginosa H45006 after 24 hrs by NCCLS method; format: functional; conditions: H45006, 24 h; method in brief: as §1
Escherichia coli [2] = assay: Antibacterial activity against Escherichia coli B/r after 24 hrs by NCCLS method; format: functional; method in brief: as §1
Bacillus anthracis = assay: Antibacterial activity against Bacillus anthracis Sterne after 24 hrs by NCCLS method; format: functional
[3] = Inhibition of Escherichia coli M15 DXR
[4] = Cytotoxicity against human WI38 cells after 24 hrs by MTS assay; format: cell-based; conditions: WI-38, 24 h
[5] = Cytotoxicity against human BEAS2B cells after 24 hrs by MTS assay; format: cell-based; conditions: BEAS-2B

With `O=C(O)CCc1ccc(O)c(O)c1` the inhibition (Escherichia coli [1]) was 26.2%.
`Oc1ccc(-c2ccccc2)cc1O` showed an MIC (Micrococcus luteus) of 200 µM (≈ 37.2 µg/mL), an MIC (Pseudomonas aeruginosa) of 200 µM (≈ 37.2 µg/mL) and an MIC (Escherichia coli [2]) of 500 µM (≈ 93.1 µg/mL). For the same compound, the MIC (Bacillus anthracis) was 200 µM (≈ 37.2 µg/mL).
`O=c1ccn(O)c(=O)n1Cc1ccccc1` showed an inhibition (Escherichia coli [1]) of 0%.
`O=c1ccc(-c2ccccc2)cn1O` [1-HYDROXY-5-PHENYLPYRIDIN-2(1H)-ONE] gave an MIC (Micrococcus luteus) of 100 µM (≈ 18.7 µg/mL), an IC50 [3] of 1.4 µM and an MIC (Pseudomonas aeruginosa) of 50 µM (≈ 9.36 µg/mL). For the same compound, the MIC (Escherichia coli [2]) was 100 µM (≈ 18.7 µg/mL), the IC50 [4] was > 300 µM and the IC50 [5] was > 300 µM. For the same compound, the MIC (Bacillus anthracis) was 20 µM (≈ 3.74 µg/mL).
With `Nc1cc(-c2ccccc2)ccc1O` the inhibition (Escherichia coli [1]) was 0%.
For `Oc1cnc(Cc2ccccc2)nc1O`, the inhibition (Escherichia coli [1]) was 30%.
`NC[C@H]1O[C@H](O[C@H]2[C@H](O)[C@@H](O[C@H]3O[C@H](CO)[C@@H](O)[C@H](N)[C@H]3O)[C@H](N)C[C@@H]2N)[C@H](O)[C@@H](O)[C@@H]1O` [KANAMYCIN] showed an MIC (Micrococcus luteus) of 20 µM (≈ 9.69 µg/mL), an MIC (Pseudomonas aeruginosa) of 200 µM (≈ 96.9 µg/mL) and an MIC (Escherichia coli [2]) of 10 µM (≈ 4.85 µg/mL). It also gave an MIC (Bacillus anthracis) of 5 µM (≈ 2.42 µg/mL).
`O=c1cc(Cc2ccccc2)occ1O` showed an inhibition (Escherichia coli [1]) of 0%.
`O=C(Cc1ccccc1)NO` gave an inhibition (Escherichia coli [1]) of 26%.
For `O=CN(O)CCCP(=O)(O)O` [FOSMIDOMYCIN], the MIC (Micrococcus luteus) was > 1000 µM, the IC50 [3] was 0.08 µM and the MIC (Pseudomonas aeruginosa) was 20 µM (≈ 3.66 µg/mL). The MIC (Escherichia coli [2]) was 10 µM (≈ 1.83 µg/mL) and the MIC (Bacillus anthracis) was 100 µM (≈ 18.3 µg/mL).
For `O=c1n(O)ccn1Cc1ccccc1`, the inhibition (Escherichia coli [1]) was 19%.
In the case of `Oc1ccc(-c2ccccc2)cn1`, the IC50 [3] is reported as 75 µM.
Work on `O=c1cc(Cc2ccccc2)[nH]cc1O` yielded an inhibition (Escherichia coli [1]) of 0%.
Compound `CC1(C)S[C@@H]2[C@H](NC(=O)[C@H](N)c3ccccc3)C(=O)N2[C@H]1C(=O)O` [AMPICILLIN] has an MIC (Micrococcus luteus) of 1 µM (≈ 0.349 µg/mL), an MIC (Pseudomonas aeruginosa) of 500 µM (≈ 175 µg/mL) and an MIC (Escherichia coli [2]) of 5 µM (≈ 1.75 µg/mL). For the same compound, the MIC (Bacillus anthracis) was 0.1 µM (≈ 0.0349 µg/mL).
With `O=P(O)(O)CCc1ccc(O)c(O)c1` the MIC (Micrococcus luteus) was > 1000 µM, the MIC (Pseudomonas aeruginosa) was 1000 µM (≈ 218 µg/mL) and the MIC (Escherichia coli [2]) was > 1000 µM. The MIC (Bacillus anthracis) was 1000 µM (≈ 218 µg/mL).
Work on `[O-][n+]1cccc(-c2ccccc2)c1` yielded an inhibition (Escherichia coli [1]) of 0%.
Work on `Oc1ccc(Cc2ccccc2)cc1O` yielded an MIC (Micrococcus luteus) of 200 µM (≈ 40 µg/mL), an IC50 [3] of 22.4 µM and an MIC (Pseudomonas aeruginosa) of 200 µM (≈ 40 µg/mL). The MIC (Escherichia coli [2]) was 1000 µM (≈ 200 µg/mL) and the MIC (Bacillus anthracis) was 200 µM (≈ 40 µg/mL).
`O=C(O)c1cc(-c2ccccc2)ccc1O` showed an inhibition (Escherichia coli [1]) of 0%.
